In ChEMBL document CHEMBL4837188, “Identification of Novel Tricyclic Benzo[1,3]oxazinyloxazolidinones as Potent Antibacterial Agents with Excellent Pharmacokinetic Profiles against Drug-Resistant Pathogens” (J Med Chem, 2021) one finds MIC data, which are given here for five compounds.

For orientation: MIC means the lowest concentration found to suppress growth.

SMILES strings stand for the structures. ≈ marks a conversion by molar mass, not a printed value.

Assay type in all cases: functional
Assay [1] deals with Mycobacterium tuberculosis. In words: Antitubercular activity against INH, SM, RFP, EMB, RBT, PAS, OLFX-resistant Mycobacterium tuberculosis 13946 assessed as bacterial growth inhibition incubated for 7 days by MABA. The note with it: Mycobacterium tuberculosis, 13946, 168 h; time 7 day. The gist of the method:
(§1)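 Microplate alamar blue assay. H37Rv or clinical isolates were grown to late log phase in 7H9 broth with glycerol, Tween 80 and ADC, then 2 × 10⁵ CFU added to two-fold dilutions. Final range 32–0.5 μg/mL, lowered to 2–0.016 μg/mL for active compounds. 37 °C, 7 days, then alamar blue 16 h. Fluorescence 530/590 nm. MIC is the lowest concentration giving ≥90% reduction; INH and RFP were controls.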
(In general: Alamar Blue is a resazurin reagent that responds to reducing activity.)

The test system of assay [2] is Mycobacterium tuberculosis. In words: Antitubercular activity against INH, SM, RFP, EMB, PAS, Prothionamide 1321, Capreomycin-resistant Mycobacterium tuberculosis 14862 assessed as bacterial growth inhibition incubated for 7 days by MABA. The note with it: Mycobacterium tuberculosis, 14862, 168 h; time 7 day. The method, boiled down:
as §1

For assay [3], the system named is Mycobacterium tuberculosis. Description: Antitubercular activity against linezolid resistant Mycobacterium tuberculosis assessed as inhibition of bacterial growth incubated for 7 days by MABA. As to conditions: 168 h, time 7 day.

Turning to `CC(=O)NC[C@@H]1OC(=O)N2Cc3cc(-c4ccc(-c5nnn(C)n5)nc4)c(F)cc3O[C@@H]12`, the MIC in assay [1] worked out at 0.39 µg/mL (≈ 0.888 µM); in assay [2] it was 0.85 µg/mL (≈ 1.93 µM); in assay [3], 2.32 µg/mL (≈ 5.28 µM).

With `CC(=O)NC[C@@H]1OC(=O)N2Cc3cc(-c4ccc(C#N)nc4)c(F)cc3O[C@@H]12`, the minimal inhibitory concentration (MIC) was 0.48 µg/mL (≈ 1.26 µM) in assay [1], 0.82 µg/mL (≈ 2.14 µM) in assay [2] and 3.63 µg/mL (≈ 9.49 µM) in assay [3].

For the compound `NNC(=O)c1ccncc1` [ISONIAZID], the MIC in assay [1] was 2.38 µg/mL (≈ 17.4 µM); in assay [2], above 10 µg/mL.

Regarding `CC(=O)NC[C@H]1CN(c2ccc(N3CCOCC3)c(F)c2)C(=O)O1` [LINEZOLID], in assay [3], the minimal inhibitory concentration (MIC) amounted to 14.5 µg/mL (≈ 43.1 µM).

Consider `CO[C@H]1/C=C/O[C@@]2(C)Oc3c(C)c(O)c4c(O)c(c(/C=N/N5CCN(C)CC5)c(O)c4c3C2=O)NC(=O)/C(C)=C\C=C\[C@H](C)[C@H](O)[C@@H](C)[C@@H](O)[C@@H](C)[C@H](OC(C)=O)[C@@H]1C` [RIFAMPIN], for which the MIC in assay [1] and in assay [2] was above 10 µg/mL throughout.
